Here are results for 3 compounds from publication PMC6024207 (Chemical Science, 2016).

For one experiment, the system named is bovine SOD1. As to the kind of experiment: Inhibition of bovine SOD1 activity in pH 7.4 buffer. Type of experiment: biochemical. As to conditions: 1 μM SOD1, 5 μM compound, 60 min, 37 °C, 1% DMSO. The gist of the method: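 Bovine SOD1 (1 μM) was preincubated 60 min at 37 °C with 5 μM test compound in pH 7.4 buffer containing 1% DMSO. Activity was then measured with a SOD1-specific superoxide dismutase assay kit. Control was the same buffer with 1% DMSO. n ≥ 3, each condition in duplicate; results are mean ± SD.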

The test system of experiment [1] is CcO. As to the kind of experiment: CcO activity in treated HeLa cells. It counts as cell-based, human. Particulars: HeLa cells treated 24 h with 50 μM, then lysed. The gist of the method:
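HeLa cells were treated 24 h with 50 μM test compound and lysed. Ferrocytochrome c (cytochrome c reduced with dithiothreitol) was added, and the absorbance change at 550 nm was followed, using a reduced–oxidized extinction difference of 21.84. One unit oxidizes […] at pH 7.4, 25 °C. Control was a blank containing 1% DMSO. Results are mean ± SD of at least three experiments in duplicate.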

Experiment [2] deals with CcO. As to the kind of experiment: CcO activity in lysates of untreated HeLa cells. Type of experiment: biochemical, human. As to conditions: incubation for 30 min with 50 μM. The gist of the method: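 Untreated HeLa cells were lysed, and lysates were incubated 30 min with 50 μM test compound. CcO activity was then read with a human CcO ELISA kit. Control was a blank containing 1% DMSO. Results are mean ± SD of at least three experiments, each condition in duplicate.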

The subject of a further experiment is tyrosinase from potato. The experiment can be described thus: Tyrosinase activity. It counts as biochemical. Particulars: 50 μM, incubation for 0–20 min. The gist of the method:
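Tyrosinase was isolated and purified from potato. The enzyme extract was preincubated at 30 °C in 0.05 M phosphate buffer pH 6.8 containing 50 μM test compound. L-DOPA was added from a 5 mM solution. DOPAchrome formation was followed at 475 nm over time (ε = 3600), and the initial rate gave activity. Control was a blank with 1% DMSO.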

For `CCN(CC)C(=S)S` [DDC, diethyldithiocarbamate], in the experiment on bovine SOD1, the “SOD1 activity, % of the control” value was greater than 60%.
In the case of `[N-]=[N+]=[N-].[Na+]` [NaN3], the “CcO activity relative to control” value with CcO [1] is given as “complete inactivation of CcO”. The “CcO activity in lysates of untreated cells” value in the experiment on CcO [2] is “complete inactivation of CcO”.
For `[SH-].[SH-].[S]=[Mo]=[S]` [TM, tetrathiomolybdate], in the experiment with tyrosinase from potato, the “reduction in tyrosinase activity relative to the control” value is on record as “complete inactivation of the enzyme”. The “CcO activity relative to control” value in the experiment with CcO [1] is reported as “reduced to half of that of the control”. Moreover, the “CcO activity in lysates of untreated cells” value in the experiment on CcO [2] is on record as “partial”.
